These results are taken from ChEMBL document CHEMBL1156686, “Xanthine oxidase-activated prodrugs of thymidine phosphorylase inhibitors” (Eur J Med Chem, 2008).

The source made the active and inactive calls. The calls are words filed in the database; no cut-off is given here.

Test [1] has as its target Thymidine phosphorylase (Escherichia coli K-12) (UniProt P07650). Briefly: Inhibition of Escherichia coli thymidine phosphorylase at 158 uM. An outline of the steps:
(§1)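 Recombinant E. coli TP (0.00883 U per 0.2 ml) added to start a continuous spectrophotometric assay. Mix: 0.13 mM 5-nitro-2'-deoxyuridine substrate in 0.1 M potassium phosphate, pH 7.4, 25 °C, read at 355 nm in a microplate. Initial velocity compared with the mean of at least two no-inhibitor controls. Where derived, IC50 used at least five concentrations spanning the value.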

Test [2] shares this target. The experiment in a line: Inhibition of Escherichia coli thymidine phosphorylase at 74 to 148 uM. An outline of the steps:
as §1

The target is the same in test [3]. Briefly: Inhibition of Escherichia coli thymidine phosphorylase at 103.6 to 207.2 uM. An outline of the steps:
as §1

Test [4] shares this target. The experiment in a line: Inhibition of Escherichia coli thymidine phosphorylase at 106.3 to 212.6 uM. Summed up:
as §1

For test [5] the target is unchanged. Briefly: Inhibition of Escherichia coli thymidine phosphorylase at 45 uM. An outline of the steps:
as §1

Test [6] has the same target. The experiment in a line: Inhibition of Escherichia coli thymidine phosphorylase at 68.4 to 136.9 uM. An outline of the steps:
as §1

For test [7] the target is unchanged. The experiment in a line: Inhibition of Escherichia coli thymidine phosphorylase at 66 uM. Summed up: as §1
The target is the same in test [8]. Briefly: Inhibition of Escherichia coli thymidine phosphorylase at 163 uM. Summed up: as §1
Test [9] shares this target. Briefly: Inhibition of Escherichia coli thymidine phosphorylase at 73.7 to 147.7 uM. An outline of the steps:
as §1

For test [10] the target is unchanged. Briefly: Inhibition of Escherichia coli thymidine phosphorylase at 47.2 uM. Summed up:
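Recombinant E. coli TP; continuous spectrophotometric assay at 355 nm, 25 °C, 0.2 ml. Contains 0.13 mM 5-nitro-2'-deoxyuridine substrate in 0.1 M potassium phosphate pH 7.4. Reaction started with TP (0.00883 U/0.2 ml). Inhibitor added from stock. Initial velocity compared with the mean of at least two no-inhibitor controls.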

For test [11], the target named is T1, Thymidine phosphorylase (Homo sapiens) (UniProt P19971).
T1 sequence (whole entry): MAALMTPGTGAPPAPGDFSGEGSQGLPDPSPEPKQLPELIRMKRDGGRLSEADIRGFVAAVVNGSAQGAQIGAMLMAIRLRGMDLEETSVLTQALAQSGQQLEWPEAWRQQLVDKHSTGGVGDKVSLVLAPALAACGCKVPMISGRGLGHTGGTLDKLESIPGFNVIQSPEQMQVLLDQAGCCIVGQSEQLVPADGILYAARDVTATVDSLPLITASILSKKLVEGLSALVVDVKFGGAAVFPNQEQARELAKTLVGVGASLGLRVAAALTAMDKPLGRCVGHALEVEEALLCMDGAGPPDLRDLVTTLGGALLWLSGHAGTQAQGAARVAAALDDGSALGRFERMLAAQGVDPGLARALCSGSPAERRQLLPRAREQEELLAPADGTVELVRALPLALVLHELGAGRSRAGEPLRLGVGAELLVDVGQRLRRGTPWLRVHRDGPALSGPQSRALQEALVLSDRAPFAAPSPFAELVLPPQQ
Briefly: Inhibition of human recombinant thymidine phosphorylase at 62.3 uM. Summed up: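 Recombinant human TP expressed in V79 Chinese hamster cells; continuous spectrophotometric assay at 355 nm, 25 °C. Uses 0.33 mM 5-nitro-2'-deoxyuridine substrate in 0.1 M potassium phosphate pH 7.4. Reaction started by adding enzyme. Inhibition taken from initial velocity relative to the mean of at least two no-inhibitor controls.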

Sequence of Thymidine phosphorylase (Escherichia coli K-12) (P07650 whole entry, looked up): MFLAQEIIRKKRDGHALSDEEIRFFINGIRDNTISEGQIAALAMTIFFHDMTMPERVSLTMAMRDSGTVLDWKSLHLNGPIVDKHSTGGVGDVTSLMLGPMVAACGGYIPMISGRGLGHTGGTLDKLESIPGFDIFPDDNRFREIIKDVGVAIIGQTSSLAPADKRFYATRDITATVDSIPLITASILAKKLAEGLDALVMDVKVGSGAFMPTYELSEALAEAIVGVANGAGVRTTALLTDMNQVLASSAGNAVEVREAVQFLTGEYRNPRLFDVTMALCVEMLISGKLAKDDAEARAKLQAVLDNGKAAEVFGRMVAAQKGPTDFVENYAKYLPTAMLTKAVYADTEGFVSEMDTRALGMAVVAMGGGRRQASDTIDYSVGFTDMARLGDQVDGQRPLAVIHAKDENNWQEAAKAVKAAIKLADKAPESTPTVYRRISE

As for `O=c1[nH]c(=O)c2nc[nH]c2[nH]1`, in test [1], the outcome was inactive.
`O=c1ncc2cc[nH]c2[nH]1`: the result in test [2] was inactive.
With `O=c1[nH]cnc2[nH]ccc12`, the outcome in [3] was inactive.
Take `Nc1ncncc1Br`: the result in [4] was inactive.
Take `O=c1[nH]c(=S)[nH]c2[nH]ccc12`: the result in test [5] was inactive.
Turning to `Nc1[nH]c(=O)ncc1Br`, the result in test [6] was inactive.
With `Cc1nc[nH]c(=O)c1Cl`, the outcome in test [7] was inactive.
As to `O=c1nccc2[nH]ccn12`, the result in test [8] was inactive.
For the compound `Nc1nc[nH]c(=O)c1Br`, in test [9], the result was inactive.
Turning to `N=C1CCCN1Cc1nc[nH]c(=O)c1Cl`, the outcome in test [10] and in [11] was inactive.
